In ChEMBL document CHEMBL1159358, “Cytotoxic prenylflavanones from Taiwanese propolis” (J Nat Prod, 2003):
≈ marks a conversion by molar mass, not a printed value. Calls of active or inactive are those of the source. The rule behind the calls is not given here.

Legend:
[1] = test system: Radical scavenging activity; assay: Antioxidant activity against DPPH radical scavenging activity at 6.25 ug/ml; format: functional
How it was run: (§1)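 Scavenging of DPPH radical: sample in methanol (3.125, 6.25, 12.5, 25.0 µg/mL final) mixed 1:1 with 0.15 mM DPPH in methanol; absorbance change at 517 nm followed for 1 min. Percent scavenged = 100 × (A0 − Ai)/A0, A0 being initial DPPH absorbance.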

[2] = test system: Radical scavenging activity; assay: Antioxidant activity against DPPH radical scavenging activity at 3.125 ug/ml; format: functional; how it was run: as §1
[3] = test system: Radical scavenging activity; assay: Antioxidant activity against DPPH radical scavenging activity at 12.5 ug/ml; format: functional; how it was run: as §1
[4] = test system: Radical scavenging activity; assay: Antioxidant activity against DPPH radical scavenging activity at 25 ug/ml; format: functional; how it was run: as §1
Melanoma cell [5] = assay: Induction of apoptosis in human Melanoma cells assessed as accumulation at subG1 at 15 uM after 12 hrs by flow cytometry analysis; format: functional; details: in the assay text read “15 ug/mL” for “15 uM”
How it was run: (§2)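 Melanoma cells (1 × 10^6 per 60 mm dish) preincubated 12 h, then exposed to 15 µg/mL compound or DMSO for 0, 3, 6, 12 or 24 h. Cells fixed in ice-cold ethanol at −20 °C overnight, treated with Triton X-100/RNase A 30 min at 37 °C, stained with propidium iodide. Sub-G1 (lower DNA content) fraction measured by flow cytometry.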

Melanoma cell [6] = assay: Cytotoxicity against human Melanoma cells after 24 hrs by trypan blue exclusion assay; format: functional, cell-based
How it was run: (§3)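 Human melanoma and C6 glioma cells grown in DMEM with 10% FBS and 1% penicillin/streptomycin, 37 °C, 5% CO2. Seeded at 1 × 10^5 cells/well and exposed to various compound concentrations for 24 h. Cells counted; viability by trypan blue exclusion.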

C6 [7] = assay: Cytotoxicity against rat C6 cells at >15 ug/m after 24 hrs by trypan blue exclusion assay; format: functional, cell-based; how it was run: as §3
[8] = test system: Radical scavenging activity; assay: Antioxidant activity against DPPH radical scavenging activity; format: functional; how it was run: as §1
HL-60 [9] = assay: Cytotoxicity against human HL60 cells after 24 hrs by trypan blue exclusion assay; format: functional, cell-based; details: HL-60, 24 h
How it was run: (§4)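 HL-60 cells grown in RPMI 1640 with 10% FBS and 1% penicillin/streptomycin, 37 °C, 5% CO2. Seeded at 1 × 10^5 cells/well and exposed to various compound concentrations for 24 h. Cells counted; viability by trypan blue exclusion.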

Melanoma cell [10] = assay: Induction of apoptosis in human Melanoma cells assessed as accumulation at subG1 at 15 ug/mL after 6 hrs by flow cytometry analysis
Melanoma cell [11] = assay: Induction of apoptosis in human Melanoma cells assessed as accumulation at subG1 at 15 uM after 24 hrs by flow cytometry analysis; format: functional; details: in the assay text read “15 ug/mL” for “15 uM”; how it was run: as §2
HL-60 [12] = assay: Cytotoxicity against human HL60 cells at >15 ug/ml after 24 hrs by trypan blue exclusion assay; format: functional, cell-based; how it was run: as §4
Melanoma cell [13] = assay: Induction of apoptosis in human Melanoma cells assessed as accumulation at subG1 at 15 ug/mL after 3 hrs by flow cytometry analysis
HL-60 (Homo sapiens) = assay: Induction of apoptosis in human HL-60 cells assessed as DNA fragmentation at 5 ug/ml after 24 hrs by agarose gel electrophoresis
C6 [14] = assay: Cytotoxicity against rat C6 cells after 24 hrs by trypan blue exclusion assay; format: functional, cell-based; details: C6, 24 h; how it was run: as §3

| SMILES | Activity [1] [%] | Activity [2] [%] | Activity [3] [%] | Activity [4] [%] | Activity (Melanoma cell [5]) [%] | IC50 (Melanoma cell [6]) [µg/mL] | Activity (C6 [7]) | IC50 [8] [µg/mL] | IC50 (HL-60 [9]) [µg/mL] | Activity (Melanoma cell [10]) [%] | Activity (Melanoma cell [11]) [%] | Activity (HL-60 [12]) | Activity (Melanoma cell [13]) [%] | Activity (HL-60 (Homo sapiens)) | IC50 (C6 [14]) [µg/mL] |
| --- | --- | --- | --- | --- | --- | --- | --- | --- | --- | --- | --- | --- | --- | --- | --- |
| O=C(/C=C/c1ccc(O)c(O)c1)OCCc1ccccc1 | 85.5 | 39.1 | 98.5 | 99.8 | – | – | – | – | – | – | – | – | – | – | – |
| C/C(=C/Cc1c([C@@H]2CC(=O)c3c(O)cc(O)cc3O2)ccc(O)c1O)CCCC(C)(C)O [PROPOLIN A] | 72.2 | 36 | 92.1 | 99.5 | 23.93 | 6 (≈ 13.6 µM) | Active | 5 (≈ 11.3 µM) | 7.5 (≈ 16.9 µM) | 15.22 | 40.95 | Active | 15.01 | Active | 3.5 (≈ 7.91 µM) |
| C/C(=C\Cc1cc([C@@H]2CC(=O)c3c(O)cc(O)cc3O2)cc(O)c1O)CCCC(C)(C)O [PROPOLIN B] | 36.7 | 18.3 | 85.7 | 94.7 | – | 7.5 (≈ 16.9 µM) | – | 9 (≈ 20.3 µM) | 7.5 (≈ 16.9 µM) | – | – | – | – | – | 4 (≈ 9.04 µM) |
